Results from different studies.
Compare with care: the assays were run in different laboratories.
Effect on: cell growth or viability

SMILES | cell line | test | conditions | endpoint | result
O=C(O)/C=C/c1ccc(C(c2c[nH]c3ccccc23)c2c[nH]c3ccccc23)s1 | DU-145 | MTT | 100 µM, 48 h | inhibition | 55%
COc1cc(Nc2nccc(-c3cnn4nc(OC)ccc34)n2)cc(C(F)(F)F)c1 | MOLT-4 | ATP luminescence |  | IC50 | 0.27 µM
FC(F)(F)c1ccc(C(c2c[nH]c3ccccc23)c2c[nH]c3ccccc23)cc1 | DU-145 | MTT | 100 µM, 48 h | inhibition | 95%
CCc1cccc(CN2CCc3cc(O)c(OC)cc3C2)c1 | DU-145 | WST-1 | 96 h | GI50 | > 100 µM
C[C@@H](NC(=O)[C@H](CCCCNC(=O)C(F)(F)F)NS(C)(=O)=O)C(=O)N[C@@H](CCCNC(=N)N)C(N)=O | Jurkat | MTT | 72 h | EC50 | 21.2 to 28.1 µM
COc1cc2c(cc1OS(N)(=O)=O)CCN(Cc1cccc(C)c1)C2 | DU-145 | WST-1 | 96 h | GI50 | 41.7 µM
O=C(O)/C=C/c1cccc(C(c2c[nH]c3ccccc23)c2c[nH]c3ccccc23)c1 | DU-145 | MTT | 100 µM, 48 h | inhibition | 28%
COc1ccc(-c2ccc(-c3ccc(C(=N)N)nc3)s2)cc1Cl | BT-549 | SRB |  | GI50 | 1.72 µM
CC(=O)O[C@@]12CO[C@@H]1C[C@H](O)[C@@]1(C)C(=O)[C@H](O)C3=C(C)[C@@H](OC(=O)[C@H](O)[C@@H](NC(=O)OC(C)(C)C)c4ccccc4)C[C@@](O)([C@@H](OC(=O)c4ccccc4)[C@H]21)C3(C)C | LNCaP | trypan blue | 3 nM, 72 h | inhibition | > 65%
CC(C)C[C@H](NC(=O)[C@H](Cc1ccccc1)NC(=O)c1cnccn1)B(O)O | MOLT-4 | ATP luminescence |  | IC50 | 0.0037 µM
COc1cc2c(cc1OS(N)(=O)=O)CCN(Cc1cccc([N+](=O)[O-])c1)C2 | DU-145 | WST-1 | 96 h | GI50 | 3.03 µM
Cn1cc(C(c2ccc(C(=O)O)cc2)c2cn(C)c3ccccc23)c2ccccc21 | DU-145 | MTT | 100 µM, 48 h | inhibition | ~20%
COc1cc2c(cc1OS(N)(=O)=O)CCN(S(=O)(=O)c1ccccc1OC)C2 | DU-145 | WST-1 | 96 h | GI50 | > 100 µM
O=C(O)c1ccc(C(c2c[nH]c3ccccc23)c2c[nH]c3ccccc23)cc1 | LNCaP | MTT | 100 µM, 48 h | inhibition | 100%
COc1cc2c(cc1O)CCN(Cc1cccc([N+](=O)[O-])c1)C2 | DU-145 | WST-1 | 96 h | GI50 | > 100 µM
COc1cccc(Oc2ccccc2NC(=O)CNC(=O)c2cccc3ccccc23)c1 | SF-295 | SRB | 48 h | GI50 | 0.112 µM
